ChEMBL document CHEMBL5724801, “EUbOPEN Chemogenomics Library - Multiplex” (2024)
Several values for one entry are separate records, joined by “and”; a condition that tells them apart may be missing. Equal entries are not always repeated.

What was measured:
Fibroblast = test: Multiplex assay against human fibroblast; format: toxicity, cell-based
Method in brief: (§1)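 Imaging took place on a CQ1 microscope at 37°C and 5% CO2 once compound had been added to live cells stained at seeding with Hoechst33342, BioTracker Green Microtubule Cytoskeleton Dye, MitoTracker Red and Annexin V Alexa Fluor 680. CellPathfinder machine-learning gating classed cells as Hoechst high-intensity objects or normal cells, classed normal cells as having healthy, pyknosed or fragmented nuclei, and classed pyknosed cells as mitotic or apoptotic. Tubulin, mitochondrial-mass and membrane-permeability phenotypes are per cents of the healthy-nucleus cells.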

U2OS = test: Multiplex assay against U2OS; format: toxicity, cell-based; settings: human; method in brief: as §1
[1] = 24 h, 10 µM, compound concentration 10 uM
[2] = 48 h, 1 µM, compound concentration 1 uM
[3] = 48 h, 10 µM, compound concentration 10 uM
[4] = 12 h, 1 µM, compound concentration 1 uM
[5] = 12 h, 10 µM, compound concentration 10 uM
[6] = 24 h, 1 µM, compound concentration 1 uM

Cc1nc2ccc(Oc3ccc(F)cc3)cc2c(=O)n1C[C@H]1CCCN(C(C)C)C1.Cl
Population Apoptotic (%) (Fibroblast; [1]): 67% and 54%
Population Fragmented Nuclei (%) (Fibroblast; [1]): 27% and 30%
Population Healthy Nuclei (%) (Fibroblast; [1]): 58% and 52%
Population Hoechst High Intensity Objects (%) (Fibroblast; [1]): 3% and 6%
Population Membrane Permeable-Phenotype (%) (Fibroblast; [1]): 0% and 1%
Population Mitochondria Different-Phenotype (%) (Fibroblast; [1]): 27% and 29%
Population Mitotic Cells (%) (Fibroblast; [1]): 32% and 45%
Population Normal (%) (Fibroblast; [1]): 96% and 93%
Population Pyknosed Nuclei (%) (Fibroblast; [1]): 13% and 17%
Population Tubulin-Different-Phenotype (%) (Fibroblast; [1]): 84% and 87%
Total Cell Count (Fibroblast; [1]): 290 and 187
Population Apoptotic (%) (Fibroblast; [2]): 66% and 42%
Population Fragmented Nuclei (%) (Fibroblast; [2]): 25% and 36%
Population Healthy Nuclei (%) (Fibroblast; [2]): 66% and 44%
Population Hoechst High Intensity Objects (%) (Fibroblast; [2]): 3% and 5%
Population Membrane Permeable-Phenotype (%) (Fibroblast; [2]): 0% and 6%
Population Mitotic Cells (%) (Fibroblast; [2]): 33% and 57%
Population Normal (%) (Fibroblast; [2]): 96% and 94%
Population Pyknosed Nuclei (%) (Fibroblast; [2]): 8% and 19%
Population Tubulin-Different-Phenotype (%) (Fibroblast; [2]): 33% and 68%
Total Cell Count (Fibroblast; [2]): 184 and 105
Population Apoptotic (%) (Fibroblast; [3]): 66% and 68%
Population Fragmented Nuclei (%) (Fibroblast; [3]): 23% and 33%
Population Healthy Nuclei (%) (Fibroblast; [3]): 65% and 53%
Population Hoechst High Intensity Objects (%) (Fibroblast; [3]): 9% and 3%
Population Membrane Permeable-Phenotype (%) (Fibroblast; [3]): 0% and 2%
Population Mitochondria Different-Phenotype (%) (Fibroblast; [3]): 20% and 19%
Population Mitotic Cells (%) (Fibroblast; [3]): 33% and 32%
Population Normal (%) (Fibroblast; [3]): 90% and 96%
Population Pyknosed Nuclei (%) (Fibroblast; [3]): 10% and 12%
Population Tubulin-Different-Phenotype (%) (Fibroblast; [3]): 85%
Total Cell Count (Fibroblast; [3]): 290 and 201
Population Apoptotic (%) (U2OS; [4]): 83% and 60%
Population Fragmented Nuclei (%) (U2OS; [4]): 25% and 14%
Population Healthy Nuclei (%) (U2OS; [4]): 64% and 81%
Population Hoechst High Intensity Objects (%) (U2OS; [4]): 3% and 1%
Population Membrane Permeable-Phenotype (%) (U2OS; [4]): 9% and 17%
Population Mitochondria Different-Phenotype (%) (U2OS; [4]): 3% and 7%
Population Mitotic Cells (%) (U2OS; [4]): 16% and 40%
Population Normal (%) (U2OS; [4]): 96% and 98%
Population Pyknosed Nuclei (%) (U2OS; [4]): 10% and 4%
Population Tubulin-Different-Phenotype (%) (U2OS; [4]): 7% and 9%
Total Cell Count (U2OS; [4]): 244 and 125
Population Apoptotic (%) (U2OS; [5]): 65% and 78%
Population Fragmented Nuclei (%) (U2OS; [5]): 25% and 24%
Population Healthy Nuclei (%) (U2OS; [5]): 59% and 58%
Population Hoechst High Intensity Objects (%) (U2OS; [5]): 3% and 4%
Population Membrane Permeable-Phenotype (%) (U2OS; [5]): 58% and 25%
Population Mitochondria Different-Phenotype (%) (U2OS; [5]): 61% and 75%
Population Mitotic Cells (%) (U2OS; [5]): 35% and 21%
Population Normal (%) (U2OS; [5]): 96% and 95%
Population Pyknosed Nuclei (%) (U2OS; [5]): 15% and 17%
Population Tubulin-Different-Phenotype (%) (U2OS; [5]): 63% and 47%
Population Apoptotic (%) (U2OS; [6]): 78% and 80%
Population Fragmented Nuclei (%) (U2OS; [6]): 23% and 21%
Population Healthy Nuclei (%) (U2OS; [6]): 65% and 71%
Population Hoechst High Intensity Objects (%) (U2OS; [6]): 4% and 2%
Population Membrane Permeable-Phenotype (%) (U2OS; [6]): 7% and 11%
Population Mitochondria Different-Phenotype (%) (U2OS; [6]): 5% and 9%
Population Mitotic Cells (%) (U2OS; [6]): 21% and 20%
Population Normal (%) (U2OS; [6]): 95% and 97%
Population Pyknosed Nuclei (%) (U2OS; [6]): 10% and 6%
Population Tubulin-Different-Phenotype (%) (U2OS; [6]): 4% and 8%
Total Cell Count (U2OS; [6]): 276 and 146
Population Apoptotic (%) (U2OS; [1]): 77% and 76%
Population Fragmented Nuclei (%) (U2OS; [1]): 25% and 22%
Population Healthy Nuclei (%) (U2OS; [1]): 57% and 52%
Population Hoechst High Intensity Objects (%) (U2OS; [1]): 4% and 6%
Population Membrane Permeable-Phenotype (%) (U2OS; [1]): 37% and 22%
Population Mitochondria Different-Phenotype (%) (U2OS; [1]): 63% and 62%
Population Mitotic Cells (%) (U2OS; [1]): 22% and 23%
Population Normal (%) (U2OS; [1]): 95% and 93%
Population Pyknosed Nuclei (%) (U2OS; [1]): 16% and 24%
Population Tubulin-Different-Phenotype (%) (U2OS; [1]): 47% and 40%
Population Apoptotic (%) (U2OS; [2]): 84% and 93%
Population Fragmented Nuclei (%) (U2OS; [2]): 19%
Population Healthy Nuclei (%) (U2OS; [2]): 69% and 72%
Population Hoechst High Intensity Objects (%) (U2OS; [2]): 1% and 0%
Population Membrane Permeable-Phenotype (%) (U2OS; [2]): 7%
Population Mitochondria Different-Phenotype (%) (U2OS; [2]): 5%
Population Mitotic Cells (%) (U2OS; [2]): 15% and 6%
Population Normal (%) (U2OS; [2]): 98% and 99%
Population Pyknosed Nuclei (%) (U2OS; [2]): 10% and 7%
Population Tubulin-Different-Phenotype (%) (U2OS; [2]): 4% and 6%
Total Cell Count (U2OS; [2]): 371 and 213
Population Apoptotic (%) (U2OS; [3]): 77% and 88%
Population Fragmented Nuclei (%) (U2OS; [3]): 29%
Population Healthy Nuclei (%) (U2OS; [3]): 54% and 51%
Population Hoechst High Intensity Objects (%) (U2OS; [3]): 5% and 8%
Population Membrane Permeable-Phenotype (%) (U2OS; [3]): 29% and 27%
Population Mitochondria Different-Phenotype (%) (U2OS; [3]): 36% and 41%
Population Mitotic Cells (%) (U2OS; [3]): 22% and 11%
Population Normal (%) (U2OS; [3]): 94% and 91%
Population Pyknosed Nuclei (%) (U2OS; [3]): 16% and 19%
Population Tubulin-Different-Phenotype (%) (U2OS; [3]): 23% and 35%
